Measured values published in ChEMBL document CHEMBL1149583, “Effects of oxygen-sulfur substitution on glycosaminoglycan-priming naphthoxylosides” (Bioorg Med Chem, 2007).

Tested on: CHO
Assay: Antiproliferative activity against […] CHO cells
Assay type: cell-based, Cricetulus griseus
Conditions: chinese hamster; call rule not given here

Question: For Oc1ccc2cc(O[C@@H]3OC[C@@H](O)[C@H](O)[C@H]3O)ccc2c1, which Activity is on record?
Answer: Toxic

Tested on: T-24
Assay: Antiproliferative activity against human T24 cells after 96 hrs by crystal violet method
Assay type: functional
Conditions: T-24, 96 h, read-out: ED50 (the source's name)
Summary of the method: (§1)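 Seeded at 3000 cells/well (T24) or 5000 cells/well (HFL-1) in DMEM with insulin 10 ng/mL, transferrin 25 ng/mL and 10% FCS. After 4 h, moved to serum-free Ham's F-12 with insulin/transferrin for 24 h. Grown with 10 ng/mL EGF plus xyloside at 25–500 µM for 96 h total. Fixed in 1% glutaraldehyde, stained with 0.1% crystal violet, Triton-lysed, read at A600. ED50 taken relative to untreated controls.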

Question: For CCCSc1ccc2ccc(O[C@@H]3OC[C@@H](O)[C@H](O)[C@H]3O)cc2c1, which EC50 is on record?
Answer: 60 µM

Question: With Oc1ccc2ccc(S[C@@H]3OC[C@@H](O)[C@H](O)[C@H]3O)cc2c1 as the molecule, how does the EC50 read?
Answer: 230 µM

Question: Which EC50 does the source give for CCCSc1ccc2cc(O[C@@H]3OC[C@@H](O)[C@H](O)[C@H]3O)ccc2c1 here?
Answer: 40 µM

Question: With CCCSc1ccc(O[C@@H]2OC[C@@H](O)[C@H](O)[C@H]2O)c2ccccc12 as the molecule, how does the EC50 read?
Answer: 30 µM

Question: For CCCSc1cc2ccccc2cc1O[C@@H]1OC[C@@H](O)[C@H](O)[C@H]1O, which EC50 is on record?
Answer: 70 µM

Question: For O[C@@H]1[C@@H](O)[C@H](Oc2cccc3c(S)cccc23)OC[C@H]1O, which EC50 is on record?
Answer: 110 µM

Question: With O[C@@H]1[C@@H](O)[C@H](Oc2cc3ccccc3cc2S)OC[C@H]1O as the molecule, how does the EC50 read?
Answer: 145 µM

Question: Which EC50 does the source give for CCCSc1cccc2c(O[C@@H]3OC[C@@H](O)[C@H](O)[C@H]3O)cccc12 here?
Answer: 40 µM

Question: With Oc1cccc2cccc(S[C@@H]3OC[C@@H](O)[C@H](O)[C@H]3O)c12 as the molecule, how does the EC50 read?
Answer: 225 µM

Question: Which EC50 does the source give for Oc1cccc2c(S[C@@H]3OC[C@@H](O)[C@H](O)[C@H]3O)cccc12 here?
Answer: 320 µM

Question: Which EC50 does the source give for Oc1ccc2cc(S[C@@H]3OC[C@@H](O)[C@H](O)[C@H]3O)ccc2c1 here?
Answer: 355 µM

Question: For O[C@@H]1[C@@H](O)[C@H](Oc2ccc(S)c3ccccc23)OC[C@H]1O, which EC50 is on record?
Answer: 55 µM

Question: Which EC50 does the source give for O[C@@H]1[C@@H](O)[C@H](Oc2ccc3cc(S)ccc3c2)OC[C@H]1O here?
Answer: 135 µM

Question: With O[C@@H]1[C@@H](O)[C@H](Oc2ccc3ccc(S)cc3c2)OC[C@H]1O as the molecule, how does the EC50 read?
Answer: 360 µM

Question: For CCCSc1cccc2cccc(O[C@@H]3OC[C@@H](O)[C@H](O)[C@H]3O)c12, which EC50 is on record?
Answer: 155 µM

Question: For O[C@@H]1[C@@H](O)[C@H](Oc2cccc3cccc(S)c23)OC[C@H]1O, which EC50 is on record?
Answer: 45 µM

Question: With Oc1ccc2cc(O[C@@H]3OC[C@@H](O)[C@H](O)[C@H]3O)ccc2c1 as the molecule, how does the EC50 read?
Answer: 50 µM

Question: For Oc1ccc(S[C@@H]2OC[C@@H](O)[C@H](O)[C@H]2O)c2ccccc12, which EC50 is on record?
Answer: 160 µM

Question: For Oc1cc2ccccc2cc1S[C@@H]1OC[C@@H](O)[C@H](O)[C@H]1O, which EC50 is on record?
Answer: 260 µM

Tested on: not listed separately
Assay: Antiproliferative activity against human HFL1 cells after 96 hrs by crystal violet method
Assay type: cell-based
Conditions: read-out: ED50
Summary of the method: as §1

Question: With CCCSc1ccc2ccc(O[C@@H]3OC[C@@H](O)[C@H](O)[C@H]3O)cc2c1 as the molecule, how does the GI50 at 96 h read?
Answer: 25 µM

Question: With Oc1ccc2ccc(S[C@@H]3OC[C@@H](O)[C@H](O)[C@H]3O)cc2c1 as the molecule, how does the GI50 at 96 h read?
Answer: 125 µM

Question: Which GI50 at 96 h does the source give for CCCSc1ccc2cc(O[C@@H]3OC[C@@H](O)[C@H](O)[C@H]3O)ccc2c1 here?
Answer: 30 µM

Question: With CCCSc1ccc(O[C@@H]2OC[C@@H](O)[C@H](O)[C@H]2O)c2ccccc12 as the molecule, how does the GI50 at 96 h read?
Answer: 30 µM

Question: With CCCSc1cc2ccccc2cc1O[C@@H]1OC[C@@H](O)[C@H](O)[C@H]1O as the molecule, how does the GI50 at 96 h read?
Answer: 30 µM

Question: With O[C@@H]1[C@@H](O)[C@H](Oc2cccc3c(S)cccc23)OC[C@H]1O as the molecule, how does the GI50 at 96 h read?
Answer: 60 µM

Question: With O[C@@H]1[C@@H](O)[C@H](Oc2cc3ccccc3cc2S)OC[C@H]1O as the molecule, how does the GI50 at 96 h read?
Answer: 60 µM

Question: With CCCSc1cccc2c(O[C@@H]3OC[C@@H](O)[C@H](O)[C@H]3O)cccc12 as the molecule, how does the GI50 at 96 h read?
Answer: 20 µM

Question: For Oc1cccc2cccc(S[C@@H]3OC[C@@H](O)[C@H](O)[C@H]3O)c12, which GI50 at 96 h is on record?
Answer: 120 µM

Question: For Oc1cccc2c(S[C@@H]3OC[C@@H](O)[C@H](O)[C@H]3O)cccc12, which GI50 at 96 h is on record?
Answer: 135 µM

Question: Which GI50 at 96 h does the source give for Oc1ccc2cc(S[C@@H]3OC[C@@H](O)[C@H](O)[C@H]3O)ccc2c1 here?
Answer: 145 µM

Question: For O[C@@H]1[C@@H](O)[C@H](Oc2ccc(S)c3ccccc23)OC[C@H]1O, which GI50 at 96 h is on record?
Answer: 70 µM

Question: Which GI50 at 96 h does the source give for O[C@@H]1[C@@H](O)[C@H](Oc2ccc3cc(S)ccc3c2)OC[C@H]1O here?
Answer: 60 µM

Question: For O[C@@H]1[C@@H](O)[C@H](Oc2ccc3ccc(S)cc3c2)OC[C@H]1O, which GI50 at 96 h is on record?
Answer: 100 µM

Question: With CCCSc1cccc2cccc(O[C@@H]3OC[C@@H](O)[C@H](O)[C@H]3O)c12 as the molecule, how does the GI50 at 96 h read?
Answer: 100 µM

Question: With O[C@@H]1[C@@H](O)[C@H](Oc2cccc3cccc(S)c23)OC[C@H]1O as the molecule, how does the GI50 at 96 h read?
Answer: 60 µM

Question: For Oc1ccc(S[C@@H]2OC[C@@H](O)[C@H](O)[C@H]2O)c2ccccc12, which GI50 at 96 h is on record?
Answer: 130 µM

Question: For Oc1cc2ccccc2cc1S[C@@H]1OC[C@@H](O)[C@H](O)[C@H]1O, which GI50 at 96 h is on record?
Answer: 100 µM

Tested on: CHO
Assay: Antiproliferative activity against heparan sulfate deficient […] CHO cells
Assay type: cell-based, Cricetulus griseus
Conditions: chinese hamster

Question: With Oc1ccc2cc(O[C@@H]3OC[C@@H](O)[C@H](O)[C@H]3O)ccc2c1 as the molecule, how does the Activity read?
Answer: Not Active
